Data from ChEMBL document CHEMBL1128440 (J Med Chem, 1995).

How the values were obtained:
[1] = biological target: T1, Progesterone receptor (Homo sapiens) (UniProt P06401); assay: Binding selectivity index as the ratio of RBA value to that of NSB value.
T1 sequence (whole entry): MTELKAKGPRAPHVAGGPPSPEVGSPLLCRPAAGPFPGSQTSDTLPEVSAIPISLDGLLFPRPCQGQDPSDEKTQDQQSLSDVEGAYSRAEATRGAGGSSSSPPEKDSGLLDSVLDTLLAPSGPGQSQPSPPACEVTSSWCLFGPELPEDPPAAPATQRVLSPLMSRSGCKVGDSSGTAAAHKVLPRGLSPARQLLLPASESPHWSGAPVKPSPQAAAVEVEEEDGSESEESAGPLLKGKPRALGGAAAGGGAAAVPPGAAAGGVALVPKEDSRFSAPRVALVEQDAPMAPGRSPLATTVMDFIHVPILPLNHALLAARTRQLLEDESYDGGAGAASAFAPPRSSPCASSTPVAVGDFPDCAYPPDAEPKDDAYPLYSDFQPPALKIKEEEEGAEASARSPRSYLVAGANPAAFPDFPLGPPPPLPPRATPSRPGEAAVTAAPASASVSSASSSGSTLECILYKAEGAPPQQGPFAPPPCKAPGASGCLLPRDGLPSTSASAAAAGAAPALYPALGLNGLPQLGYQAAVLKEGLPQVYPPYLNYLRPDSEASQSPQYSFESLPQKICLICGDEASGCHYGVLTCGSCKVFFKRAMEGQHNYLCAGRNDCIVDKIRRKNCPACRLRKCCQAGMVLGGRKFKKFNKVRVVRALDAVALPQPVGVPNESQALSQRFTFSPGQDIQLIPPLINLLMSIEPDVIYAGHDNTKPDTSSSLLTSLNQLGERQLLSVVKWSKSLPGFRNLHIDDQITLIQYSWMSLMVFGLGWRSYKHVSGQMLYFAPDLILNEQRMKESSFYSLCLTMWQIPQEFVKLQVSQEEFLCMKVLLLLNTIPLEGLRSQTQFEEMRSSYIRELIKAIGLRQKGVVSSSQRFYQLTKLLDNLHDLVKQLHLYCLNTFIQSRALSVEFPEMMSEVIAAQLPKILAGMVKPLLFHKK
Outline: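 BSI calculated as the ratio of RBA to NSB.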

[2] = biological target: T1, Progesterone receptor (Homo sapiens); assay: Relative binding affinity against progesterone receptor at 0 degree Celsius determined in a competitive radiometric binding assay (R5020=100%).
Outline: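 Competitive radiometric binding at 0 °C against tritium-labeled R5020 as the standard (RBA = 100). Values are the average of two experiments.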

[3] = biological target: T1, Progesterone receptor (Homo sapiens); assay: Nonspecific binding affinity against progesterone receptor was estimated relative to compound R5020

Q: `CCC(=O)[C@@]1(C)CC[C@H]2[C@@H]3CCC4=CC(=O)CCC4=C3CC[C@@]21C` was tested. Which BSI [1] did it give?
A: Its BSI is 100.

Q: What about the RBA [2] of the same compound?
A: Its RBA is 100.

Q: What about the NSB [3] of the same compound?
A: Its NSB is 1.
